# Laboratory results as given in ChEMBL document CHEMBL4673285, “Design, Synthesis, and Biological Evaluation of Linear Aliphatic Amine-Linked Triaryl Derivatives as Potent Small-Molecule Inhibitors of the Programmed Cell Death-1/Programmed Cell Death-Ligand 1 Interaction with Promising Antitumor Effects In Vivo” (J Med Chem, 2020).
# Calls of active or inactive are those of the source. No cut-off for these calls is given here.
# Experiments:
# [1] = Cytotoxicity against human PBMC cells assessed as reduction in cell viability incubated for 24 hrs by Cell-titer glo Luminescent assay; type: cell-based; conditions: dose 3.125-100 µM
# In short: (§1)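 Cells (Raji, RAW 264.7 or donor PBMCs) plated at 1 × 10⁴ per well in medium with 10% FBS. Treated for 24 h at 37 °C, 5% CO₂ with 100, 50, 25, 12.5, 6.25 or 3.125 μM compound, or buffer containing 0.2% DMSO. Viability read by CellTiter-Glo luminescence; killing rate = (1 − RLU compound/RLU control) × 100%; triplicate, mean ± SEM.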
# [2] = Cytotoxicity against human PBMC cells assessed as reduction in cell viability at 6.3 uM incubated for 24 hrs by Cell-titer glo Luminescent assay; type: cell-based; in short: as §1
# Raji [3] = assay: Cytotoxicity against human Raji cells assessed as reduction in cell viability incubated for 24 hrs by Cell-titer glo Luminescent assay; type: cell-based; in short: as §1
# RAW264.7 [4] = assay: Cytotoxicity against mouse RAW264.7 cells assessed as reduction in cell viability incubated for 24 hrs by Cell-titer glo Luminescent assay; type: cell-based; conditions: RAW264.7, 24 h; in short: as §1
# [5] = Cytotoxicity against human PBMC cells assessed as reduction in cell viability at 100 uM incubated for 24 hrs by Cell-titer glo Luminescent assay relative to control; type: cell-based; in short: as §1
# [6] = biological target: T1, Programmed cell death 1 ligand 1 (Homo sapiens, UniProt Q9NZQ7); assay: Inhibition of human PD-L1 cocultured in PBMC cells assessed as inhibition of PD1/PDL1 interaction mediated increase in IFN-gamma secretion at 1 uM incubated for 72 hrs by ELISA relative to control; type: cell-based
# T1 sequence (Q9NZQ7 whole entry): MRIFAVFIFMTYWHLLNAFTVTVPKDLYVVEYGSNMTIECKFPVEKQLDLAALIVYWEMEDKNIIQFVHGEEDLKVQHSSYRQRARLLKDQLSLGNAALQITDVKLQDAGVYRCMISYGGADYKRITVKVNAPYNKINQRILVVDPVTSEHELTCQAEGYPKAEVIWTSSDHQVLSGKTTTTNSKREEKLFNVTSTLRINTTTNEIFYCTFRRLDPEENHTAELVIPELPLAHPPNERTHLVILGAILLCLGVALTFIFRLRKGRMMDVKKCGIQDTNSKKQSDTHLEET
# In short: (§2)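 Healthy-donor PBMCs, 1 × 10⁵ per well in RPMI 1640 with 10% FBS, stimulated with anti-CD3/anti-CD28 (1:1, 0.8 μg/mL final) plus PD-L1/Fc at 10 μg/mL final. Compound added at 0.1 or 1 μM final and cocultured 72 h at 37 °C, 5% CO₂. Supernatant IFN-γ measured by ELISA; quadruplicate, mean ± SEM.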
# [7] = biological target: T1, Programmed cell death 1 ligand 1; assay: Inhibition of human PD-L1 cocultured in PBMC cells assessed as inhibition of PD1/PDL1 interaction mediated increase in IFN-gamma secretion at 0.1 uM incubated for 72 hrs by ELISA relative to control; type: cell-based; in short: as §2
# [8] = Cytotoxicity against human PBMC cells assessed as reduction in cell viability up to 100 uM incubated for 24 hrs by Cell-titer glo Luminescent assay; type: cell-based; in short: as §1
# [9] = Acute toxicity in C57BL/6J mouse xenografted with MC38 cells assessed as mortality at 15 mg/kg, ip QD for 3 week; type: organism-based; conditions: in vivo, 504 h, time 3 weeks
# [10] = Half-life in male Sprague-Dawley rat at 4 mg/kg, iv measured up to 24 hrs by LC-MS/MS analysis; type: ADME, organism-based; conditions: in vivo
# In short: (§3)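 Male Sprague Dawley rats (n = 6, 6−8 weeks, 200−300 g), single 4 mg/kg iv dose in 25% MPD/10% RH40/65% water, freshly prepared. About 0.2 mL blood drawn at 0.08, 0.25, 0.5, 1, 2, 4, 8, 24 h into EDTA-K2, centrifuged 4000g 5 min at 4 °C; plasma assayed by LC−MS/MS; noncompartmental parameters reported as mean ± SD.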
# [11] = MRT (0 to infinity) in male Sprague-Dawley rat at 4 mg/kg, iv measured up to 24 hrs by LC-MS/MS analysis; type: ADME, organism-based; conditions: in vivo; in short: as §3
# [12] = Clearance in male Sprague-Dawley rat at 4 mg/kg, iv measured up to 24 hrs by LC-MS/MS analysis; type: ADME, organism-based; conditions: in vivo; in short: as §3
# Raji [13] = assay: Cytotoxicity against human Raji cells assessed as reduction in cell viability at 3.125 uM incubated for 24 hrs by Cell-titer glo Luminescent assay; type: cell-based; in short: as §1
# [14] = Acute toxicity in C57BL/6J mouse xenografted with MC38 cells assessed as behavior changes at 15 mg/kg, ip QD for 3 week; type: organism-based; conditions: in vivo, 504 h, time 3 weeks
# [15] = Acute toxicity in C57BL/6J mouse xenografted with MC38 cells assessed as change in body weight at 15 mg/kg, ip QD for 3 week; type: organism-based; conditions: in vivo, 504 h, time 3 weeks
# In short: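 Female PD-1-humanized C57BL/6J-Pdcd1^{em1(hPDCD1)/Smoc} mice, six weeks old, were acclimated 1 week. They were given 1 × 10⁶ MC38 cells (mouse PD-L1 knockout, human PD-L1 knock-in) s.c. near the hind-leg groin. Mice were randomised at 50−150 mm³ tumour volume (6 per group) and dosed 15 mg/kg ip once daily for 3 weeks. Vehicle was 0.8% DMSO/7.5% RH40 in saline. Body weight was measured twice weekly.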
# RAW264.7 [16] = assay: Cytotoxicity against mouse RAW264.7 cells assessed as reduction in cell viability at 3.125 to 100 uM incubated for 24 hrs by Cell-titer glo Luminescent assay; type: cell-based; conditions: raw264.7, 24 h, dose 3.125-100 µM; in short: as §1
# [17] = AUClast in male Sprague-Dawley rat at 4 mg/kg, iv measured up to 24 hrs by LC-MS/MS analysis; type: ADME, organism-based; design: route intravenous, dose 4 mg/kg, time <=24; conditions: in vivo; in short: as §3
# [18] = biological target: T1, Programmed cell death 1 ligand 1; assay: Binding affinity to human PD-L1 expressed in CHOK1 cells assessed as inhibition of PD1/PDL1 protein-protein interaction at 500 nM incubated for 30 mins by flow cytometry analysis; type: cell-based; conditions: CHO-K1
# In short: (§4)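 CHO-K1-hPD-L1 cells, 5 × 10⁵ per tube in PBS with 2% FBS, incubated with hPD-1/Fc (10 μg/mL final) at 4 °C for 30 min. Compound added at 500 nM final and incubated a further 30 min at 4 °C, then stained with APC anti-human IgG Fc. Percentage of hPD-1-bound cells read by flow cytometry. Blocking efficacy calculated against a no-inhibitor positive control and parental CHO-K1 negative control.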
# [19] = Dose normalized AUClast in male Sprague-Dawley rat at 4 mg/kg, iv measured up to 24 hrs by LC-MS/MS analysis; type: ADME, organism-based; conditions: in vivo; in short: as §3
# [20] = Volume of distribution at steady state in male Sprague-Dawley rat at 4 mg/kg, iv measured up to 24 hrs by LC-MS/MS analysis; type: ADME, organism-based; conditions: in vivo, read-out: Vdss; in short: as §3
# [21] = Plasma concentration in male Sprague-Dawley rat at 15 mg/kg, po measured up to 24 hrs by LC-MS/MS analysis; type: ADME, organism-based
# In short: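 Male Sprague Dawley rats (n = 6, 6−8 weeks, 200−300 g) given a single 15 mg/kg oral dose in 25% MPD/10% RH40/65% water. Blood sampled at 0.25, 0.5, 1, 2, 4, 8, 24 h into EDTA-K2 and spun to plasma; LC−MS/MS analysis, quantifiable limit 0.5 ng/mL.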
# [22] = biological target: T1, Programmed cell death 1 ligand 1; assay: Binding affinity to human PD-L1 expressed in CHOK1 cells assessed as inhibition of PD1/PDL1 protein-protein interaction at 500 nM incubated for 30 mins by flow cytometry analysis relative to control; type: cell-based; conditions: CHO-K1; in short: as §4
# MC-38 = assay: Antitumor activity against mouse MC38 cells xenografted in PD-L1 knockout/PD1 knock-in C57BL/6J mouse assessed as tumor growth inhibition at 15 mg/kg, ip QD for 3 weeks measured after day 21; type: functional; design: scale not given: the % may be the effect or the level left
# [23] = AUC (0 to infinity) in male Sprague-Dawley rat plasma at 4 mg/kg, iv measured up to 24 hrs by LC-MS/MS analysis; type: ADME, organism-based; design: route intravenous, dose 4 mg/kg, time <=24; in short: as §3
# [24] = AUC (extrapolated) in male Sprague-Dawley rat at 4 mg/kg, iv measured up to 24 hrs by LC-MS/MS analysis; type: ADME, organism-based; conditions: in vivo; in short: as §3
# [25] = biological target: T1, Programmed cell death 1 ligand 1; assay: Binding affinity to biotinylated human AVI-PD-L1 by biolayer interferometry
# In short: (§5)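 Biotinylated human PD-L1/AVI at 10 μg/mL loaded on streptavidin biosensors for 300 s, then baselined. Association with compound at 20 to 0.3125 nM plus 0 nM for 180 s, then dissociation in buffer for 300 s. Data globally fitted to a 1:1 model to give ka and kdis; apparent affinity taken as their ratio.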
# [26] = Initial plasma concentration in male Sprague-Dawley rat plasma at 4 mg/kg, iv measured up to 24 hrs by LC-MS/MS analysis; type: ADME, organism-based; in short: as §3
# [27] = biological target: T1, Programmed cell death 1 ligand 1; assay: Binding affinity to biotinylated human AVI-PD-L1 assessed as dissociation rate constant by biolayer interferometry
# [28] = biological target: T1, Programmed cell death 1 ligand 1; assay: Binding affinity to biotinylated human AVI-PD-L1 assessed as association constant by biolayer interferometry; in short: as §5
structure (smiles),measurement,setting,value
COc1nc(NCc2cccc(-c3ccccc3)c2C)ccc1CNCCNC(C)=O,Activity,[1],Toxic
same,Activity,[2],Non-Toxic
same,EC50,Raji [3],13.8 µM
same,EC50,RAW264.7 [4],6.97 µM
same,Activity,[5],100%
Cc1cc(CN[C@H](CO)C(=O)O)c(OCc2cncc(C#N)c2)cc1NCc1cccc(-c2ccccc2)c1C,inhibition,[6],56.8%
same,inhibition,[7],72.9%
same,Activity,[8],Non-Toxic
same,Activity,[9],Non-Toxic
same,half-life,[10],82.8 min
same,Activity,[2],Non-Toxic
same,MRT inf,[11],29.2 min
same,clearance,[12],74.5 mL/min/kg
same,Activity,Raji [13],Non-Toxic
same,Activity,[14],Non-Toxic
same,Activity,[15],Non-Toxic
same,Activity,RAW264.7 [16],Non-Toxic
same,AUC(0-t) at 24 h,[17],905 ng·h/mL
same,Activity,[18],Active
same,AUClast/dose,[19],226 ng·kg·h/mL/mg
same,Vd,[20],2.17 L/kg
same,concentration at 24 h,[21],0.5 ng/mL
same,Efficacy,[22],97.5%
same,Activity,MC-38,61.7%
same,AUC(0-inf),[23],908 ng·h/mL
same,%AUCextra,[24],0.283%
same,Dissociation constant (KD),[25],1.62 10^-11M
same,C0 at 24 h,[26],4370 ng/mL
same,koff,[27],3.53 10^-5/s
same,association rate constant (kon),[28],2.17 10^6/M/s
